# From the RNAGym collection of RNA variant scans (doi:10.1126/science.aae0568)
# This sample holds only a part of the variants without activity.
# B1: tRNA (parent)
# chain: GUUCCGUUGGCGUAAUGGUAACGCGUCUCCCUCCUAAGGAGAAGACUGCGGGUUCGAGUCCCGUACGGAACG
# Variants of: B1
# Test: yeast fitness relative to wild type (ratio to wild type); higher = fitter; tRNA-Arg(CCU), competitive growth, 37 C, YPD
# Outline: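 The tRNA-Arg(CCU) gene variants were made by chemical synthesis with a 3% per-site mutation rate at 69 sites and inserted at the native genomic locus of Saccharomyces cerevisiae. After pooling, the strains were competed in YPD at 37°C for 24 hours in six parallel replicates. Gene amplicons from the start population and each end population were read by 100-nucleotide paired-end sequencing, and Darwinian fitness relative to wild type was taken from genotype frequency changes. Genotypes needed ≥ 100 starting reads, and estimates < 0.5 were set to 0.5.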
row,Variant,yeast fitness
1,U2A U8C C30G U59A U64A,0.569
2,U2C A15C C55G A57C,0.512
3,U2C C22A C29A G51C,0.596
4,U2C C4U C34U C55U G68C,≤ 0.5
5,U2C A20C C29G A36C G52C A57U,≤ 0.5
6,U2C C5G A37G G48A,≤ 0.5
7,U2C C46G,0.98
8,U2C C5G C62U,0.717
9,U2C A45C C46U G68C,≤ 0.5
10,U2C A14U C31U C62G,≤ 0.5
11,U2C A37U,0.826
12,U2C A37C,0.81
13,U2C A37G,0.67
14,U2A U8A G9A U13A C24A A45C,≤ 0.5
15,U2A U28A G51C A57C,≤ 0.5
16,U2C C29A U53C C62A G67A,≤ 0.5
17,U2C A21U U32A A40C G56C,≤ 0.5
18,U2C A15C C55G A57C C66A,≤ 0.5
19,U2A U7C G25A A36U C60A C62G,0.58
20,U2C A65U,1.05
21,U2C C27A A65G,0.632

row,Variant,yeast fitness
1,U2C A14C C46A A65G,≤ 0.5
2,U2A U59C C66G,0.537
3,U2C C5G A45C A69U,0.549
4,U2C A20G C30U,0.576
5,U2C C11U A37U U53A,≤ 0.5
6,U2A U8A C33U A43U A57G,≤ 0.5
7,U2C A37U U53A G63A,≤ 0.5
8,U2C A20U C34G A42G A43U A65G,≤ 0.5
9,U2C C30U C31G G50U,≤ 0.5
10,U2C A37G A40G A45U,≤ 0.5
11,U2C C4A U13C C29U U47A G52A C62U,≤ 0.5
12,U2C C4U C34U,0.719
13,U2C C5A G10C G12A G23A,≤ 0.5
14,U2A U16A C66U A69G,≤ 0.5
15,U2C A14U A21U,0.596
16,U2C C5A C24A U64G,≤ 0.5
17,U2C C4A C11U C60A C62U,≤ 0.5
18,U2A U16A C49A G50A G68C,≤ 0.5
19,U2C A40G G68C,0.571
20,U2C C22G A37C A45U G67A,≤ 0.5
21,U2C C24A U26A U47C,≤ 0.5

row,Variant,yeast fitness
1,U2C A20G C22U C24A A69G,≤ 0.5
2,U2A U32C U53C,≤ 0.5
3,U2A U3C U26C U35A C62A,≤ 0.5
4,U2C A40G A45C,≤ 0.5
5,U2C A15C C22A C31U C55A,≤ 0.5
6,U2C C49A C62U,≤ 0.5
7,U2C A36G C61G U64C,≤ 0.5
8,U2A U16A,0.989
9,U2A U16C,0.88
10,U2C A43U U47C,0.749
11,U2C C11A A40C,0.553
12,U2C C22G A36G,0.651
13,U2A U7G C27U G39C C60A,≤ 0.5
14,U2C C11U A21C U26C C34A A45U C46A G50A U54C C55G,≤ 0.5
15,U2A U8A C11G U54A,≤ 0.5
16,U2C A42C C66U,0.574
17,U2C C27A G41A C49A U53C U54C,≤ 0.5
18,U2C A20G C62U,0.599
19,U2A U16A G56C A57G C62U,≤ 0.5
20,U2C C46U C66U,0.779
21,U2C A37U G48A C61U,≤ 0.5

row,Variant,yeast fitness
1,U2C A14C C31A,≤ 0.5
2,U2A U64A,0.855
3,U2C C4U C27U A45C G48A G56C,≤ 0.5
4,U2C C11A C31U C33U A42C,0.527
5,U2A U35A A45C,≤ 0.5
6,U2C A14G C46U,0.669
7,U2C C22A,0.927
8,U2C C24G U53G A57G,≤ 0.5
9,U2C C29U C31G U35A,≤ 0.5
10,U2C C30U C31G,0.771
11,U2C A43U,0.989
12,U2C A43C A45C G51C,≤ 0.5
13,U2C A15U C46A,≤ 0.5
14,U2C C11U C22U A57U,≤ 0.5
15,U2C A43U G50A U54G C62U,≤ 0.5
16,U2A U7A C27U C46G,≤ 0.5
17,U2C C30U A37C G38C U54A,≤ 0.5
18,U2C A21C C30A C62U A70U,≤ 0.5
19,U2C C11U A65C,0.583
20,U2C A14G G17A C46U C60A,≤ 0.5
21,U2C C11G C24A,0.665
